Source: ChEMBL document CHEMBL1123860, “C1- and C3-methyl-substituted derivatives of 7-hydroxy-2-(di-n-propylamino)tetralin: activities at central dopamine receptors” (1987)
“And” between values parts separate entries of the source, which are not always exact repeats. Equal entries are not always repeated. The source made the active and inactive calls. The rule behind the calls is not given here.

Key:
Rattus norvegicus [1] = organism: Rattus norvegicus; assay: Tested for locomotor activity by measuring accumulated counts/30 min in reserpine-non-pretreated rats; assay type: functional
Method in brief: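 Nonpretreated rats were injected with test drug 5 min before a photocell motility session, and counts were accumulated over 30 min. Activity expressed as percent of saline controls, mean ± SEM (n = 3–5), compared by Student's t test. Injections were 5 mL/kg at approximately neutral pH.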

Rattus norvegicus [2] = organism: Rattus norvegicus; assay: Effect on half-maximal decrease of DOPA formation in rat limbic regions; In active (no significant effect […]); assay type: functional; conditions: Limbic system
Rattus norvegicus [3] = organism: Rattus norvegicus; assay: Effect on half-maximal decrease of DOPA formation in rat striatal regions; In active (no significant effect […]); assay type: functional, organism-based
Rattus norvegicus [4] = organism: Rattus norvegicus; assay: Tested for locomotor activity by measuring accumulated counts/30 min in reserpine-pretreated rats; assay type: functional
Method in brief: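 Rats given reserpine 5 mg/kg sc 18 h beforehand, then test drug sc immediately before the session. Motor activity recorded by photocell motility meter as accumulated counts over 30 min, mean ± SEM (n = 3–4). Reserpine controls were used; Student's t test. Injection volume 5 mL/kg at roughly neutral pH.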

Rattus norvegicus [5] = organism: Rattus norvegicus; assay: Effect on half-maximal decrease of DOPA formation in rat striatal regions; assay type: functional
Rattus norvegicus [6] = organism: Rattus norvegicus; assay: Effect on half-maximal decrease of DOPA formation in rat limbic regions; assay type: functional; conditions: Limbic system
Rattus norvegicus [7] = assay: Effect on half-maximal decrease of DOPA formation in rat limbic regions; In active (no significant decrease at […] sc); assay type: functional, organism-based; conditions: Limbic system

SMILES | No. of counts (Rattus norvegicus [1]) | ED50 (Rattus norvegicus [2]) | ED50 (Rattus norvegicus [3]) | No. of counts (Rattus norvegicus [4]) | ED50 (Rattus norvegicus [5]) | ED50 (Rattus norvegicus [6]) | ED50 (Rattus norvegicus [7]) | ED50 (Rattus norvegicus [2]; ip)
CCCN(CCC)[C@H]1Cc2cc(OC)ccc2CC1C (stereo partly specified) | 96% | inactive | inactive | – | – | – | – | –
CCCN[C@@H]1CCc2ccc(O)cc2C1C (single isomer, unassigned; (+)) | – | – | – | 59 counts/30 min | 1.2 µmol/kg | 1.4 µmol/kg | – | –
CN1CCc2cccc3c2[C@H]1Cc1ccc(O)c(O)c1-3 [APOMORPHINE] | 227% | – | – | 366 counts/30 min | 0.04 µmol/kg | 0.04 µmol/kg | – | –
CCCN(CCC)[C@@H]1CCc2ccc(O)cc2C1C (single isomer, unassigned; 6) [listing 1 of 2 here] | – | inactive | inactive | – | – | – | – | –
O=C(CCCN1CCC(O)(c2ccc(Cl)cc2)CC1)c1ccc(F)cc1 [HALOPERIDOL] | 3% | inactive | inactive | – | 0.19 µmol/kg | 0.19 µmol/kg | – | –
CCCN(CCC)[C@@H]1CCc2ccc(O)cc2C1 | – | – | – | 46 counts/30 min | 0.01 µmol/kg | 0.01 µmol/kg | – | –
CCCN(CCC)[C@@H]1CCc2ccc(O)cc2C1C (single isomer, unassigned; 6) [listing 2 of 2 here] | 126% and 136% | – | – | 14 counts/30 min and 17 counts/30 min | – | – | – | –
CCCN(CCC)[C@@H]1CCc2ccc(OC)cc2C1C (single isomer, unassigned; 5) [listing 1 of 2 here] | – | inactive | inactive | – | – | – | inactive | –
CCCN(CCC)[C@@H]1CCc2ccc(O)cc2C1C (single isomer, unassigned; 10) [listing 1 of 2 here] | – | inactive | inactive | – | – | – | – | –
CCCN[C@@H]1CCc2ccc(O)cc2C1C (single isomer, unassigned; (-)) [listing 1 of 2 here] | – | inactive | inactive | – | – | – | – | –
CCCN(CCC)[C@H]1Cc2cc(O)ccc2C[C@H]1C | 119% | inactive | inactive | 331 counts/30 min | 7.5 µmol/kg | 11 µmol/kg | – | –
CCCN[C@@H]1CCc2ccc(O)cc2C1C (single isomer, unassigned; (-)) [listing 2 of 2 here] | – | – | – | 8 counts/30 min | – | – | – | –
CCCN(CCC)[C@@H]1CCc2ccc(OC)cc2C1C (single isomer, unassigned; 9) [listing 1 of 2 here] | – | inactive | inactive | – | – | – | – | –
CCCN(CCC)[C@H]1Cc2cc(O)ccc2C[C@@H]1C | 89% | inactive | inactive | 35 counts/30 min | – | – | – | –
CCCN[C@H]1Cc2cc(OC)ccc2CC1C (stereo partly specified) | 128% | inactive | inactive | – | – | – | – | –
CCCN(CCC)[C@@H]1CCc2ccc(OC)cc2C1C (single isomer, unassigned; 5) [listing 2 of 2 here] | 109% and 92% | – | – | 4 counts/30 min | – | – | – | –
CCCN(CCC)[C@@H]1CCc2ccc(O)cc2C1C (single isomer, unassigned; 10) [listing 2 of 2 here] | – | – | – | 50 counts/30 min and 20 counts/30 min | – | – | – | –
CCCN(CCC)[C@@H]1CCc2ccc(OC)cc2C1C (single isomer, unassigned; 9) [listing 2 of 2 here] | 38% and 28% | – | – | – | 1.3 µmol/kg | – | – | 0.9 µmol/kg
